Assay results gathered from unrelated publications.

| Compound | tested on | observed | method | strain | time | measurement | result |
| --- | --- | --- | --- | --- | --- | --- | --- |
| CC(=O)OCC1=C(C(=O)O)N2C(=O)[C@@H](NC(=O)Cc3cccs3)[C@H]2SC1 | Salmonella enterica | microbial growth | broth dilution | TYPHIMURIUM | – | MIC | < 127 µg/mL |
| O=C(O)c1cn(C2CC2)c2cc(N3CCNCC3)c(F)cc2c1=O | Salmonella enterica | microbial growth | – | ATCC13311 | – | MIC | 4 µM |
| O=C(O)c1cn(C2CC2)c2cc(N3CCNCC3)c(F)cc2c1=O | Salmonella enterica | microbial growth | broth dilution | TYPHIMURIUM | – | MIC | 0.03 µM |
| C=CC(=O)NC1CCN(c2ncc3ncnc(Nc4ccc(Oc5ccc6c(c5)ncn6C)c(C)c4)c3n2)CC1 | AU565 | cell growth or viability | – | – | – | EC50 | 20.8 nM |
| COc1cc2c3c(n(CCCN4CCOCC4)c(=O)c2cc1OC)-c1nc2c(cc1C3=O)OCO2 | RPMI-8226 | cell growth or viability | MTS | – | 72 h | IC50 | 905 nM |
| CC(C)C[C@@H]1NC(=O)[C@@H](N(C)C(=O)[C@H](CC2CCC2)NC(=O)[C@@H]2C[C@@H](F)CN2C(=O)C2(C(F)(F)F)CC(F)(F)C2)CCCCNC(=O)C2(CC2)NC(=O)[C@H](Cc2cc(Cl)ccc2Cl)N(C)C1=O | NCI-H69 | cell growth or viability | MTT | – | 5 days | GI50 | 13 nM |
| C=C/C=C(\C)CC[C@@H]1C[C@@H](O)CC(=O)O1 | Bacillus cereus | microbial growth | broth dilution | ATCC10876 | – | MIC | 128 µg/mL |
| CCNCCCn1c2c(c3cc(OC)c(OC)cc3c1=O)C(=O)c1cc3c(nc1-2)OCO3 | TC-71 | cell growth or viability | MTS | – | 72 h | IC50 | 122 nM |
